From paper PMC5432128 (Environment international, 2017)
≈ marks a conversion by molar mass, not a printed value. Where “and” joins values, the source holds several entries; their conditions need not be identical. Identical values can stand only once. Like-named read-outs stand apart in the source and are kept apart here.

Assays:
[1] = cited from earlier work; for recovery of radioactivity in the urine: rats, ref Powles et al. 1992
α1β3γ2L GABAA receptors = α1β3γ2L GABAA receptors (Homo sapiens, UniProt P14867+P18507+P28472); type: cell-based; conditions: for EC50: 25 μM GABA, -80 mV
Sequence of α1β3γ2L GABAA receptors (P14867 28-456): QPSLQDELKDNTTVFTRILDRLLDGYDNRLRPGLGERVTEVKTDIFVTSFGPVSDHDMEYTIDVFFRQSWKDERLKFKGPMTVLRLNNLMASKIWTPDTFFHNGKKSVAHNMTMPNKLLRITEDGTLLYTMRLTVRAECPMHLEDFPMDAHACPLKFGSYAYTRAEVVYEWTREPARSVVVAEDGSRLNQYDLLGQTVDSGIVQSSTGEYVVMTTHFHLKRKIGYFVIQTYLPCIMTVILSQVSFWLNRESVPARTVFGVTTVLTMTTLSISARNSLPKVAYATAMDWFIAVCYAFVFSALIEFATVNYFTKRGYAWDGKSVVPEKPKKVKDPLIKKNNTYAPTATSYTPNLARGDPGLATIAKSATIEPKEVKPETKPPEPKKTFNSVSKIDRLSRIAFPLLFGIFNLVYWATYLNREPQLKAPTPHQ
Sequence of α1β3γ2L GABAA receptors (P28472 26-473): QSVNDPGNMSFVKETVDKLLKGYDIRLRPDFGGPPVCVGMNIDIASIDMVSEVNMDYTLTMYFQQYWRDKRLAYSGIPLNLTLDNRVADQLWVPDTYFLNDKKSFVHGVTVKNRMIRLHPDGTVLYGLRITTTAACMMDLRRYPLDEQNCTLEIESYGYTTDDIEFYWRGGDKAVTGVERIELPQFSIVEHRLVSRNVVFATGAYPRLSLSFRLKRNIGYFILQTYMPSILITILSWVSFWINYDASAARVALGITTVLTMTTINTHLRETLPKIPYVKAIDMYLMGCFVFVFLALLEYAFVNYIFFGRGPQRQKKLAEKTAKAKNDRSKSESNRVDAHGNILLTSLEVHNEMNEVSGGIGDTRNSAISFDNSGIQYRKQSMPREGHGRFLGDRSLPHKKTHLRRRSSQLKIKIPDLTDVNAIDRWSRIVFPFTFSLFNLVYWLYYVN
Sequence of α1β3γ2L GABAA receptors (P18507 40-475): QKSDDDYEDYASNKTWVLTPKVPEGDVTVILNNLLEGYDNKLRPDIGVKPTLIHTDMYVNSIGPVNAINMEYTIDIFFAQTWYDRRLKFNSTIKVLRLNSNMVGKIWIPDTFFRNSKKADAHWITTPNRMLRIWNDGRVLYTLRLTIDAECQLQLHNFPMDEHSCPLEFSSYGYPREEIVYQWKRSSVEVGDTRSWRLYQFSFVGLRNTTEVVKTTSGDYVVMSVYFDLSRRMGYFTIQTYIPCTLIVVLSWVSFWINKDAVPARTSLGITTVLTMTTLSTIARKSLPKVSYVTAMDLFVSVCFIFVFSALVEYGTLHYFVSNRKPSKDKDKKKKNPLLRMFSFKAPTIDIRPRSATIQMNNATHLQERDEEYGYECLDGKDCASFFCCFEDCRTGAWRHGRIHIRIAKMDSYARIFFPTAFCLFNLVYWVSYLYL

[2] = test system: second instar larvae of S. frugiperda; assay: Insect bioassay, diet surface contamination method; type: in vivo; conditions: for mortality / insecticidal activity: 2nd instar larvae, doses as high as 100 μg/mL (24-fold higher than fipronil LC50)
[3] = in certain conditions; ref Gunasekara et al. 2007; cited from earlier work
dogs = conditions: diet, up to 3 mg/kg bw/day; ref Hamernik 1998; Woodward 2012; cited from earlier work
mice = conditions: 4.5 mg/kg body weight (bw)/day for 13 weeks; ref Hamernik 1998; cited from earlier work
[4] = urine of fipronil-treated rats; ref McMahen et al. 2015; cited from earlier work
rats = conditions: in particular females; low doses (3.4 mg/kg bw); ref Hamernik 1998; cited from earlier work
LC/MS/MS Method 2 = type: in vivo; conditions: EPA group, this study; for Conc sulfone, LOQ 10 ng/mL: rat urine; for concentration at 2 weeks: rat, urine, oral, Conc sulfone, LOQ 10 ng/mL
How it was run: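 Urine came from fipronil-treated rats dosed at 5 or 10 mg/kg, single or repeated daily. Urine (100 μL) was precipitated with cold acetonitrile and centrifuged at 12,500 ×g for 8 min. Supernatant was mixed 1:1 with 10 mM ammonium acetate. HPLC used a C18 column at 30°C with 0.2 mM ammonium acetate methanol/acetonitrile phases, a 50–90% B gradient and flow of 0.4 rising to 0.75 mL/min, then MS/MS.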

LC-MS/MS Method 1 = type: in vivo, rat; conditions: for concentration at 2 weeks: Conc sulfone, LOQ 1.5 ng/mL
How it was run: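 Rats received fipronil in diet at 5 or 10 mg/kg daily, for 14 days or one day. Urine was hydrolysed overnight at 37°C with β-glucuronidase/sulfatase in methanol/ammonium acetate pH 5.5. Urine (40 μL) was spiked with CUDA internal standard and centrifugally filtered at 20,000 g. Analysis used UPLC on C18 at 40°C with a water/acetonitrile 0.1% acetic acid gradient at 0.4 mL/min and […] ESI tandem MS.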

[5] = test system: polyclonal antibodies 2268; assay: Fipronil immunoassay cross-reactivity, serum 2268; type: binding; conditions: serum 2268, n=4; relative to fipronil
[6] = test system: polyclonal antibodies 2265; assay: Fipronil immunoassay cross-reactivity, serum 2265; type: binding; conditions: serum 2265, n=5; relative to fipronil
[7] = inhibitory effective concentration (EC50) on GABA-induced Cl- currents, pre-application at least 3 min, mean ± S.D.

N#Cc1nn(-c2c(Cl)cc(C(F)(F)F)cc2Cl)c(N)c1[S+]([O-])C(F)(F)F (stereo not drawn) [^14C-fipronil]
recovery of radioactivity in the urine ([1]; repeated dosing over 14 days): 14–16%
recovery of radioactivity in the urine ([1]; single dose at 4 mg/kg): 5.6%
recovery of radioactivity in the urine ([1]; single high dose (150 mg/kg)): 22–30%

COC(=N)c1cc(N)n(-c2c(Cl)cc(C(F)(F)F)cc2Cl)n1 [fipronil desulfinyl imidate, methyl 5-amino-1-(2,6-dichloro-4-(trifluoromethyl)phenyl)-1H-pyrazole-3-carbimidate]
activity on GABAA α1β3γ2L receptor currents (in words) (α1β3γ2L GABAA receptors): approximately as potent to fipronil
EC50 (α1β3γ2L GABAA receptors; [7]): 2.78 nM and 2.8 nM
mortality / insecticidal activity [2]: did not show any mortality
mortality / insecticidal activity ([2]; listed as imidate derivative): did not show any insecticidal activity

N#Cc1nn(-c2c(Cl)cc(C(F)(F)F)cc2Cl)c(N)c1[S+]([O-])C(F)(F)F (stereo not drawn) [fipronil]
half-life (t1/2) in the environment [3]: over 100 days
other signs of toxicity observed (dogs): convulsions, head nodding and muscles twitching
weight gain and neurological effects (dogs): did not experience abnormal weight gain or severe neurological effects
EC50 (α1β3γ2L GABAA receptors; [7]): 1.15 nM and 1.2 nM
LC50 ([2]; Spodoptera frugiperda): 4.1 µg/mL (≈ 9.38 µM)
mortality at 100 µg/mL ([2]; Spodoptera frugiperda, 12 h): 100%
mortality at 50 µg/mL ([2]; Spodoptera frugiperda, 48 h): 100%
bodyweight gain (mice): reduced bodyweight gains
free fipronil in urine samples [4]: no detectable amount
liver weight (rats): significant increase in liver weight

N#Cc1nn(-c2c(Cl)cc(C(F)(F)F)cc2Cl)c(N)c1S(=O)(=O)C(F)(F)F [fipronil sulfone]
Conc sulfone, LOQ 10 ng/mL (LC/MS/MS Method 2; fipronil 5 mg/kg repeated): 24 ng/mL
Conc sulfone, LOQ 10 ng/mL (LC/MS/MS Method 2; fipronil 5 mg/kg single): < 10 ng/mL
Conc sulfone, LOQ 10 ng/mL (LC/MS/MS Method 2; fipronil 10 mg/kg single): < 10 ng/mL
concentration at 2 weeks (LC/MS/MS Method 2; 5 mg/kg, fipronil 5 mg/kg repeated): 26 ng/mL
concentration at 2 weeks (LC/MS/MS Method 2; 10 mg/kg, fipronil 10 mg/kg repeated): 23 ng/mL
Conc sulfone, LOQ 1.5 ng/mL (LC-MS/MS Method 1; rat urine, fipronil 5 mg/kg repeated, Method 1): 14 ng/mL
Conc sulfone, LOQ 1.5 ng/mL (LC-MS/MS Method 1; rat urine, fipronil 5 mg/kg repeated, Method 1, listed as sulfone): 17 ng/mL and 14 ng/mL
detection in urine samples (LC-MS/MS Method 1; rat urine, samples 42, 81 and 82): detected only in samples obtained from animals treated with fipronil repeatedly
concentration at 2 weeks (LC-MS/MS Method 1; rat, urine, oral, 5 mg/kg, rat urine, fipronil 5 mg/kg repeated, Method 1): 17 ng/mL
concentration at 2 weeks (LC-MS/MS Method 1; rat, urine, oral, 10 mg/kg, rat urine, fipronil 10 mg/kg repeated, Method 1): 19 ng/mL
concentration in urine samples (LC-MS/MS Method 1; rats treated with fipronil, over all dose groups (abstract)): around 20 ng/mL
share among urinary metabolites ([1]; deconjugated and original rat urine, ref Powles et al. (1992)): minor constituent

N#Cc1nn(-c2c(Cl)cc(C(F)(F)F)cc2Cl)c(N)c1O [hydroxy-fipronil, 5-Amino-1-(2,6-dichloro-4-(trifluoromethyl)phenyl)-4-hydroxy-1H-pyrazole-3-carbonitrile]
Cross-reactivity (CR) [5]: 0.7%
activity on GABAA α1β3γ2L receptor currents (in words) (α1β3γ2L GABAA receptors): did not have a significant inhibitory effect
EC50 (α1β3γ2L GABAA receptors; inhibitory EC50 on GABA-induced Cl- currents): ~1000 nM
EC50 (α1β3γ2L GABAA receptors; [7]): 1000 ± 341 nM
fold higher concentrations to elicit similar current inhibition (α1β3γ2L GABAA receptors; relative to fipronil and fipronil desulfinyl imidate): ≤ 1000 fold
mortality / insecticidal activity [2]: did not show any mortality
Conc FipOH, LOQ 0.4 ng/mL (LC-MS/MS Method 1; rat urine, fipronil 5 mg/kg single, Method 1, listed as FipOH): 23 ng/mL and 24 ng/mL
Conc FipOH, LOQ 0.4 ng/mL (LC-MS/MS Method 1; rat urine, fipronil 10 mg/kg single, Method 1): 14 ng/mL
difference in metabolite concentration, two weeks treatment vs single treatment (LC-MS/MS Method 1; rat urine, same doses 5 or 10 mg/kg): 80 to 700 times
concentration detected in the samples before and after enzymatic hydrolysis (LC-MS/MS Method 1; rat urine, β-glucuronidase/sulfatase, table S4): did not change significantly
concentration at 14 days (LC-MS/MS Method 1; rat, urine, oral, 10 mg/kg, Conc FipOH, LOQ 0.4 ng/mL, rat urine, fipronil 10 mg/kg repeated (14 days), Method 1): 10200 ng/mL
concentration in the urine (LC-MS/MS Method 1; rats, single fipronil dose of 5 or 10 mg/kg): about 20 ng/mL
Cross-reactivity (CR) [6]: 3.2%
